Consider seven molecules from article PMC11031320 (Cell chemical biology, 2024).

The structures appear in SMILES notation. “Also recorded” adds a separate entry of the source. Read-outs that look alike come from different tables or passages of the source.

The target in series [1] is wild-type (WT) HsHsp90 nucleotide-binding domain (NBD) (Homo sapiens, UniProt P07900). As to the kind of experiment: FITC-GA competition, wild-type HsHsp90 nucleotide-binding domain.
In series [2] the test system is HuH7 cells. As to the kind of experiment: HuH7 host cell viability. In kind it is cell-based, human. To be noted: at 10 μM.
The target in series [3] is HsHsp90 NBD E25D/K112R (Homo sapiens, UniProt P07900, E25D/K112R). Description: FITC-GA competition, salt bridge double mutant HsHsp90 NBD. The series is classed as binding.
Series [4] deals with P. falciparum proteasome. The series is classed as biochemical, Plasmodium falciparum.
Series [5] addresses T1, HsHsp90 (Homo sapiens, UniProt P07900). As to the kind of experiment: FITC-geldanamycin competitive binding assay.
Series [6] relates to P. berghei ANKA. As to the kind of experiment: Liver stage parasite load in HuH7 cells. In kind it is cell-based, Plasmodium berghei. Particulars: for EC50: Plasmodium berghei, Huh-7, 44 h, read-out: EC50, liver stage P. berghei; for relative P. berghei parasite load in HuH7 cells: at ~30 μM.
Series [7] relates to HsHsp90 NBD L122I/G125S/A126G and Q23N. As to the kind of experiment: FITC-GA competition, other HsHsp90 NBD variants. The series is classed as binding, human. Particulars: compared to WT HsHsp90 NBD. In short, it runs like this: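 Fluorescence polarization displacement of 1.0 nM FITC-geldanamycin from each His-tagged human Hsp90 NBD variant (25 nM). Buffer was 20 mM HEPES pH 7.3, KCl, MgCl2, Na2MoO4, DTT, 0.01% NP-40. Test compound was dosed at 0–10 μM with 1% final DMSO. Plates were held overnight at 4 °C in the dark, then read at Ex 480/Em 535. Percent bound was normalized to protein-only and protein-free tracer controls. At least 4 independent determinations.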

The subject of series [8] is P. falciparum 3D7. As to the kind of experiment: Asexual blood stage parasite inhibition assay. The series is classed as cell-based. To be noted: Plasmodium falciparum, 3D7, 72 h, read-out: EC50, blood stage P. falciparum 3D7. Put shortly:
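Ring-stage 3D7 cultures (2% parasitemia, 1% hematocrit) were exposed to test compound at 0–50 μM (0.5% DMSO) for 72 h at 37 °C under 3% O2/5% CO2/92% N2. Controls were DMSO and quinacrine (1 μM). Cells were lysed in saponin/Triton X-100 buffer with 10X SYBR Green I and stained 24 h at RT in the dark. Fluorescence was read at Ex 485/Em 535 and normalized to controls. 2–3 replicates, 2–4 independent experiments.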

Series [9] addresses T2, PfHsp90 (Plasmodium falciparum, UniProt Q8IC05). Description: FITC-geldanamycin competitive binding assay.
In series [10] the test system is PfHsp90. Description: FITC-geldanamycin competitive binding assay. Particulars: ratio of HsHsp90 to PfHsp90 affinity.
Series [11] concerns the target T2, PfHsp90. To be noted: cited from earlier work.
Series [12] deals with T1, HsHsp90. To be noted: read-out: Kd of FITC-GA to full-length HsHsp90; cited from earlier work.
Series [13] relates to 26S proteasome. As to the kind of experiment: Native gel in-gel Suc-LLVY-AMC hydrolysis, 26S band. In kind it is cell-based, Plasmodium falciparum.
Series [14] deals with 20S particles. Description: Native gel in-gel Suc-LLVY-AMC hydrolysis, 20S band after SDS activation. In kind it is cell-based, Plasmodium falciparum.
Series [15] has as its system P. falciparum gametocytes (NF54 peg4-tdTomato). Description: Gametocyte inhibition assay. In kind it is cell-based. To be noted: Plasmodium falciparum.
Setting [16] is: lysate treated with epoxomicin vs DMSO.
The mark [17] stands for this setting: 10 μM, 3 hours, cycloheximide 50 μM co-treatment.
Setting [18] is: NF54, 24 h, read-out: early gametocyte viability.
The mark [19] stands for this setting: NF54, 240 h, read-out: late gametocyte viability.

As for `CCOC(=O)NCc1ccc(-n2c(-c3cc(C(C)C)c(O)cc3O)n[nH]c2=S)cc1` [BX-2819], the inhibition constant (Ki) (as a rule, a dissociation constant, usually derived from enzyme kinetics or from competition with a known ligand) was found to be 0.019 ± 0.004 µM in series [1], 0.013 ± 0.0025 µM in series [3], 0.049 ± 0.0043 µM in series [5] and 0.024 ± 0.0044 µM in [9]. In addition, the “decrease of HuH7 viability” value in series [2] is ≤ 50%. For the same molecule, the “reaction rate compared to DMSO control” value in [4] (100 μM BX-2819 with 3 μM purified PfHsp90) is “not different from the DMSO control”. Further, the “Suc-LLVY-AMC hydrolysis in PfHsp90-treated samples” value in [4] (BX-2819 10–100 μM with PfHsp90 3 μM) is on record as “reduced hydrolysis in a dose-dependent manner; also recorded: negated the increased rate”. For the same molecule, the half-maximal effective concentration (EC50) (as a rule, the concentration that produces a half-maximal response) stood at 1.5 ± 0.41 µM in series [6] and 0.74 ± 0.034 µM in [8]. The “relative P. berghei parasite load in HuH7 cells” value in [6] is on record as “near zero”. Besides, the “change in affinity for other HsHsp90 NBD constructs” value in series [7] is “unaltered”. Moreover, the “displacement of FITC-GA from PfHsp90” value in series [9] (BX-2819 10 μM) is “displaces FITC-GA”. The “selectivity to PfHsp90 over HsHsp90” value in [10] is listed as 2.0 fold.

As for `CO[C@H]1/C=C\C=C(/C)C(=O)NC2=CC(=O)C(NCCCCCCNC(=S)Nc3ccc(-c4c5ccc(=O)cc-5oc5cc(O)ccc45)c(C(=O)O)c3)=C(C[C@@H](C)C[C@H](OC)[C@H](O)[C@@H](C)/C=C(\C)[C@@H]1OC(N)=O)C2=O` [FITC-GA], the Kd (usually the constant that tells how readily two partners part at equilibrium) is 0.042 µM in series [11] (read-out: Kd of FITC-GA to full-length PfHsp90) and 0.023 µM in series [12].

For the molecule `CC[C@@H](C)Nc1cc(C(=O)NC2C[C@H]3CC[C@@H](C2)N3c2ccc(C(=O)C3CC3)cn2)c(C)cc1C(N)=O` (stereo partly drawn) [XL888], the inhibition constant (Ki) stood at 0.068 ± 0.023 µM in series [1], 0.0096 ± 0.0016 µM in [3], 0.13 ± 0.03 µM in [5] and 0.027 ± 0.0078 µM in series [9]. For the same molecule, in series [2], the “decrease of HuH7 viability” value is ≤ 50%. For the same molecule, the “improvement in affinity to E25D/K112R double mutant compared to WT HsHsp90 NBD” value in series [3] is 7 fold. Besides, the 50% effective concentration (EC50) is 0.24 ± 0.045 µM in series [6] and 0.33 ± 0.11 µM in series [8]. Moreover, the “relative P. berghei parasite load in HuH7 cells” value in series [6] is recorded as “near zero”. Besides, the “change in affinity for other HsHsp90 NBD constructs” value in series [7] is listed as “no significant differences”. In addition, in series [10], the “selectivity to PfHsp90 over HsHsp90” value stood at 4.8 fold.

In the case of `CC(C)C[C@H](NC(=O)[C@H](Cc1ccccc1)NC(=O)c1cnccn1)B(O)O` [bortezomib], the “Suc-LLVY-AMC hydrolysis in P. falciparum lysate” value in [4] (bortezomib 25 μM, 180 min, compared to DMSO) was “significantly reduced; also recorded: decreased total hydrolysis”.

For the molecule `CC[C@H](C)[C@H](NC(=O)[C@H]([C@@H](C)CC)N(C)C(C)=O)C(=O)N[C@H](C(=O)N[C@@H](CC(C)C)C(=O)[C@@]1(C)CO1)[C@@H](C)O` [epoxomicin], the 26S band result in [13] (setting [16]) is listed as “reduced”. The “activated 20S band” value in series [14] (setting [16]) is recorded as “reduced”.

For `COC1=C2C[C@@H](C)C[C@H](OC)[C@H](O)[C@@H](C)/C=C(\C)[C@H](OC(N)=O)[C@@H](OC)/C=C\C=C(/C)C(=O)NC(=CC1=O)C2=O` [geldanamycin], in [13] (setting [17]), the “proportion of active 26S proteasomes compared to DMSO control” value was 63%. For the same molecule, in series [15] (setting [18]), the viability (as a rule, the share of living cells, or the viability signal relative to a control) at 1 µM came out at 37% and the viability at 10 µM stood at 16%. In series [15] (setting [19]), the viability at 1 µM was determined as 71% and the viability at 10 µM stood at 56%. In series [14] (setting [17]), the “latent 20S particles (after activation) compared to DMSO control” value was determined as 158%.

As to `COc1ccc2c(c1)[nH]c1c(C)nccc12` [harmine], in series [11], the affinity result is on record as “micromolar”.
